In ChEMBL document CHEMBL3872225, “Synthesis, binding assays, cytotoxic activity and docking studies of benzimidazole and benzothiophene derivatives with selective affinity for the CB2 cannabinoid receptor” (Eur J Med Chem, 2016):

How the values were obtained:
Cannabinoid receptor 2 [1] = target: T1, Cannabinoid receptor 2 (Homo sapiens, UniProt P34972); assay: Displacement of [3H]CP-55940 from human recombinant CB2 receptor expressed in HEK293 cell membranes at 1 uM incubated for 1.5 hrs relative to control
How it was run: (§1)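 Single-point screen on HEK-293 membranes overexpressing human CB1 or CB2. […] Compounds displacing more than 50% at 1 μM went on to full curves.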

[2] = Cytotoxicity against resistant human HCT116 cells assessed as reduction in cell viability measured after 72 hrs by MTT assay; assay type: functional, cell-based; settings: HCT-116, 72 h
How it was run: (§2)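 Cells kept in RPMI 1640 with 5% FBS, penicillin/streptomycin, 37 °C, 5% CO2. Seeded at 10,000 cells/well, then exposed to compounds at 0.001–10 μM in 5% FBS-RPMI for 72 h at 37 °C. MTT added for 4 h, formazan dissolved overnight in 10% SDS/0.1 mM HCl, absorbance read at 570 nm. […] Etoposide as positive control.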

[3] = Cytotoxicity against human H1975-1 cells assessed as reduction in cell viability measured after 72 hrs by MTT assay; assay type: functional, cell-based; how it was run: as §2
Homo sapiens = species: Homo sapiens; assay: Selectivity index, ratio of Ki for displacement of [3H]CP-55940 from human recombinant CB1 receptor to Ki for displacement of [3H]CP-55940 from human recombinant CB2 receptor
How it was run: (§3)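 Membranes from HEK-293 cells overexpressing human CB1 or CB2 incubated with increasing compound concentrations and 0.5 nM [3H]CP-55,940 at 30 °C for 1.5 h. […] Selectivity index is Ki CB1/Ki CB2.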

Cannabinoid receptor 1 = Cannabinoid receptor 1 (Homo sapiens, UniProt P21554); assay: Displacement of [3H]CP-55940 from human recombinant CB1 receptor expressed in HEK293 cell membranes incubated for 1.5 hrs; how it was run: as §3
[4] = target: Cannabinoid receptor 1 (CB1) (Homo sapiens, UniProt P21554); assay: Displacement of [3H]CP-55940 from human recombinant CB1 receptor expressed in HEK293 cell membranes at 1 uM incubated for 1.5 hrs relative to control; settings: probe [3H]CP-55940; how it was run: as §1
[5] = Cytotoxicity against human HL60 cells assessed as reduction in cell viability measured after 72 hrs by MTT assay; assay type: functional, cell-based; settings: HL-60, 72 h; how it was run: as §2
[6] = Cytotoxicity against African green monkey Vero cells assessed as reduction in cell viability measured after 72 hrs by MTT assay; assay type: toxicity, cell-based; settings: Chlorocebus sabaeus (African green monkey); how it was run: as §2
Cannabinoid receptor 2 [7] = target: T1, Cannabinoid receptor 2; assay: Displacement of [3H]CP-55940 from human recombinant CB2 receptor expressed in HEK293 cell membranes incubated for 1.5 hrs; how it was run: as §3
[8] = Cytotoxicity against human HeLa cells assessed as reduction in cell viability measured after 72 hrs by MTT assay; assay type: functional, cell-based; how it was run: as §2

Sequence of Cannabinoid receptor 1 (P21554 whole entry): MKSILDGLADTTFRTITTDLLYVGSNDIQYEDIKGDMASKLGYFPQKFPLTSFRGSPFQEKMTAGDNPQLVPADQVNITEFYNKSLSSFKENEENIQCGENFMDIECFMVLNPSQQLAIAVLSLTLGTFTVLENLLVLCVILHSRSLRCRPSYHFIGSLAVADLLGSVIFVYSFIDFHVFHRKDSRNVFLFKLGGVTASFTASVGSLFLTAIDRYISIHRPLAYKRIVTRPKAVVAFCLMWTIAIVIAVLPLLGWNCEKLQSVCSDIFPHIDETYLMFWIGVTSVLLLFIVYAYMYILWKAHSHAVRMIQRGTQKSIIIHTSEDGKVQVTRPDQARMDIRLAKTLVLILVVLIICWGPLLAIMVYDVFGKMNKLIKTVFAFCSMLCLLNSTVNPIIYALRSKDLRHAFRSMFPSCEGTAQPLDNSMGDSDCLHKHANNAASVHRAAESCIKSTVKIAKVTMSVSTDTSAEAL
Sequence of Cannabinoid receptor 1 (CB1) (P21554 whole entry): as above
T1 sequence (P34972 whole entry): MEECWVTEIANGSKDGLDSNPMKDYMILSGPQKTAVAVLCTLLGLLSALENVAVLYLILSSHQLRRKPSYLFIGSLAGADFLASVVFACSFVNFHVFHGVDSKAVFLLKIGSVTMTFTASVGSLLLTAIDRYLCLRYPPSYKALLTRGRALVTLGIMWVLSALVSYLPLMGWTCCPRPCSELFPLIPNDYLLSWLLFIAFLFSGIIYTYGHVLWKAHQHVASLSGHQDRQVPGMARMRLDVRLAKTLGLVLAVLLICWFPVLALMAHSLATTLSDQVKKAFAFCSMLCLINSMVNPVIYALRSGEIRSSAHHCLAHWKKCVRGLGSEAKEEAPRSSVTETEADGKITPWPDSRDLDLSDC

SMILES | inhibition (Cannabinoid receptor 2 [1]) [%] | IC50 [2] [nM] | IC50 [3] [nM] | Ratio Ki (Homo sapiens) | IC50 (Cannabinoid receptor 1) [nM] | Ki (Cannabinoid receptor 1) [nM] | inhibition at 1.5 h, 1 µM [4] [%] | IC50 [5] [nM] | IC50 at 72 h [6] [nM] | IC50 (Cannabinoid receptor 2 [7]) [nM] | Ki (Cannabinoid receptor 2 [7]) [nM] | IC50 [8] [nM]
CCCCc1nc2ccccc2n1C(=O)c1ccc(OC)cc1 | > 50 | > 10000 | > 10000 | > 6.25 | > 10000 | > 10000 | > 50 | 61 | 170 | 6300 | 1600 | > 10000
COc1ccc(C(=O)n2c(C3CCCCC3)nc3ccccc32)cc1 | > 50 | > 10000 | > 10000 | > 14 | > 10000 | > 10000 | > 50 | 85 | 1640 | 2800 | 700 | > 10000
CCCCCc1sc2ccccc2c1C(=O)c1cccc2ccccc12 | > 50 | > 10000 | > 10000 | 1.7 | 800 | 500 | > 50 | 170 | > 10000 | 1300 | 300 | > 10000
COc1ccc(C(=O)n2c(C(C)(C)C)nc3ccccc32)cc1 | > 50 | 20 | > 10000 | > 16.7 | > 10000 | > 10000 | > 50 | 55 | > 10000 | 2400 | 600 | > 10000
COc1ccc(C(=O)n2c(C3CCCC3)nc3ccccc32)cc1 | > 50 | > 10000 | > 10000 | > 20 | > 10000 | > 10000 | > 50 | 76 | > 10000 | 2200 | 500 | > 10000
